Source: ChEMBL document CHEMBL3792310, “Amine-free melanin-concentrating hormone receptor 1 antagonists: Novel non-basic 1-(2H-indazole-5-yl)pyridin-2(1H)-one derivatives and mitigation of mutagenicity in Ames test” (Bioorg Med Chem, 2016)
Active and inactive are the calls of the source. The rule behind the calls is not given here.

Columns and labels:
[1] = target: T1, Melanin-concentrating hormone receptor 1 (Homo sapiens, UniProt Q99705); experiment: Antagonist activity at human MCHR1 expressed in CHO cells assessed as inhibition of MCH-stimulated Ca2+ mobilization measured every 2 secs by fluorometric analysis; type: functional, cell-based
In short: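 Human MCHR1 stably transfected into CHO dhfr− cells; clone no.4 used. Cells seeded at 20000/well, cultured about 24 h at 37 °C in 5% CO2, loaded with Fluo4 dye for 30 min. Compound in 10 mM HEPES pH 7.4 buffer with 0.1% BSA added first, then MCH(4–19) at 2 nM final. Fluorescence read at 2 s intervals; inhibition % taken against ligand-only and DMSO-only wells.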

[2] = Oral bioavailability in Sprague-Dawley rat plasma at 1 mg/kg administered through cassette dosing by LC/MS/MS analysis; type: ADME, organism-based
In short: (§1)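 Male SD rats, eight weeks old, fed; cassette dosing iv at 0.1 mg/kg or po at 1 mg/kg as a suspension in 0.5% methylcellulose, n = 3. Plasma taken from blood, deproteinized with acetonitrile, centrifuged, and the supernatant measured by LC/MS/MS. AUC covers 0–8 h.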

[3] = Volume of distribution at steady state in Sprague-Dawley rat at 0.1 mg/kg, iv administered through cassette dosing by LC/MS/MS analysis; type: ADME, organism-based; details: in vivo, read-out: Vdss; in short: as §1
[4] = Tmax in Sprague-Dawley rat at 1 mg/kg, po administered through cassette dosing by LC/MS/MS analysis; type: ADME, organism-based; details: in vivo; in short: as §1
[5] = target: Melanin-concentrating hormone receptor 1 (Rattus norvegicus, UniProt P97639); experiment: Displacement of [125I]-MCH(4 to 19) from rat MCHR1 expressed in CHO cell membranes after 1 hr by liquid scintillation counting
[6] = tested on: Salmonella typhimurium; experiment: Mutagenicity in Salmonella typhimurium TA1537 assessed as increase in number of revertant colony up to 5000 ug/plate by Ames test in absence of S9 fraction; type: toxicity, organism-based; details: salmonella enterica subsp. enterica serovar typhimurium
In short: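 Ames test in Salmonella typhimurium TA1537, with and without S9 metabolic activation. A positive call is a more than two-fold increase in revertant colonies over vehicle control.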

[7] = Cmax in Sprague-Dawley rat at 1 mg/kg, po administered through cassette dosing by LC/MS/MS analysis; type: ADME, organism-based; parameters: dose 1 mg/kg, route oral; details: in vivo; in short: as §1
[8] = AUC(0 to 8 hrs) in Sprague-Dawley rat at 1 mg/kg, po administered through cassette dosing by LC/MS/MS analysis; type: ADME, organism-based; parameters: dose 1 mg/kg, route oral; details: in vivo; in short: as §1
[9] = target: T1, Melanin-concentrating hormone receptor 1; experiment: Displacement of [125I]-MCH(4 to 19) from human MCHR1 expressed in CHO cell membranes after 1 hr liquid scintillation counting
[10] = Total plasma clearance in Sprague-Dawley rat at 0.1 mg/kg, iv administered through cassette dosing by LC/MS/MS analysis; type: ADME, organism-based; in short: as §1
[11] = target: Cytochrome P450 2D6 (Homo sapiens, UniProt P10635); experiment: Reversal inhibition of CYP2D6 (unknown origin) at 10 uM; type: ADME
[12] = target: Cytochrome P450 2C9 (Homo sapiens, UniProt P11712); experiment: Reversal inhibition of CYP2C9 (unknown origin) at 10 uM; type: ADME
[13] = target: Cytochrome P450 3A4 (Homo sapiens, UniProt P08684); experiment: Reversal inhibition of CYP3A4 (unknown origin) at 10 uM; type: ADME
[14] = target: T2, Cytochrome P450 2C8 (Homo sapiens, UniProt P10632); experiment: Reversal inhibition of CYP2C8 (unknown origin) at 10 uM; type: ADME
T2 sequence (P10632 whole entry): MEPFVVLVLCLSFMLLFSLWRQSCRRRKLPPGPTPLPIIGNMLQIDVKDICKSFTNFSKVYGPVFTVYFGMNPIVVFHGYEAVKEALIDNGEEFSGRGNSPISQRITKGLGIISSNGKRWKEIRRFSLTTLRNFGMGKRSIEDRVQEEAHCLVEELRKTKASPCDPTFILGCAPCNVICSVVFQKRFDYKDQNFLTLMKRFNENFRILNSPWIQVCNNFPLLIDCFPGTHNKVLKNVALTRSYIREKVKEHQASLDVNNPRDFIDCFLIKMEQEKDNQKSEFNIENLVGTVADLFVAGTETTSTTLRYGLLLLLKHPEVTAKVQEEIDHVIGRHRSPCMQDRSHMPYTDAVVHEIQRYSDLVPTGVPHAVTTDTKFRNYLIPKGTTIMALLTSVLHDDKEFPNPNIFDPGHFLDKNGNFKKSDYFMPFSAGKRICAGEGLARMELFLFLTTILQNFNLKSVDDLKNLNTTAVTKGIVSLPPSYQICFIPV

[15] = species on record: Mus musculus; experiment: Anorectic effect in wild type mouse assessed as reduction in food intake; type: functional, organism-based
[16] = tested on: Rattus norvegicus; experiment: Antiobesity activity in DIO-F344/Jcl rat assessed as reduction in body weight at 5 mg/kg, po dosed for 2 weeks and measured every 2 or 3 days relative to vehicle control; type: functional; parameters: scale not given: the % may be the effect or the level left
In short: (§2)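 DIO-F344 rats, 48 weeks old, habituated and grouped as for the acute study. Dosed orally once daily for 2 weeks at 2 mL/kg in 0.5% methylcellulose, 1–3 h before dark onset, after body weight measurement; n = 6. Sibutramine positive control. Food intake read every 2 or 3 days. Body weight change is taken as percent of initial weight; mean and SD reported.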

[17] = Fraction unbound in DIO-F344/Jcl rat plasma at 10 mg/kg, po; type: ADME, organism-based
[18] = tested on: Rattus norvegicus; experiment: Antiobesity activity in DIO-F344/Jcl rat assessed as reduction in body weight at 10 mg/kg, po dosed for 2 weeks and measured every 2 or 3 days relative to vehicle control; type: functional; parameters: scale not given: the % may be the effect or the level left; in short: as §2
[19] = tested on: Rattus norvegicus; experiment: Anorectic effect in DIO-F344/Jcl rat at 3 mg/kg, po administered for 2 days started 2 hrs prior to onset of dark period measured during compound dosing; type: functional
In short: (§3)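 Male DIO-F344/Jcl rats, 44 weeks old, on high-fat diet from 5 weeks of age. Singly housed on powder high-fat diet and habituated to oral dosing with tap water, then grouped by day-0 food intake and body weight. Oral dosing at 2 mL/kg in 0.5% methylcellulose 2 h before dark onset for 2 days, n = 6. Two-day food intake is expressed as inhibition rate versus vehicle.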

[20] = target: T3, Cytochrome P450 1A2 (Homo sapiens, UniProt P05177); experiment: Reversal inhibition of CYP1A2 (unknown origin) at 10 uM; type: ADME
T3 sequence (P05177 whole entry): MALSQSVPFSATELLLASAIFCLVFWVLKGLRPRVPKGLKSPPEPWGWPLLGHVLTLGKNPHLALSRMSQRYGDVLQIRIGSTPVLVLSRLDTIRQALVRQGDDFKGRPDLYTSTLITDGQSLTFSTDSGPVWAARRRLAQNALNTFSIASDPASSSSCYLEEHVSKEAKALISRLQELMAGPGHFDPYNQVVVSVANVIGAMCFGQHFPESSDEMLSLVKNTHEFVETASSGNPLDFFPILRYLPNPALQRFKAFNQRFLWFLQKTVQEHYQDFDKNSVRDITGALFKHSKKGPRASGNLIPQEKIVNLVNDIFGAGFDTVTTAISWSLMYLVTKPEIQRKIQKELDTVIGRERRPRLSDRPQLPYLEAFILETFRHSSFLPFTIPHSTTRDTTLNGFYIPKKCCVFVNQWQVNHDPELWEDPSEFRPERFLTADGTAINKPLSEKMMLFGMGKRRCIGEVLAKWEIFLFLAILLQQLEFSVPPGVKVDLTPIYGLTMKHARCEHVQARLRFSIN

[21] = Ratio of drug level in brain to plasma in po dosed DIO-F344/Jcl rat; type: ADME, organism-based; details: read-out: BPR
[22] = tested on: Rattus norvegicus; experiment: Anorectic effect in DIO-F344/Jcl rat at 10 mg/kg, po administered for 2 days started 2 hrs prior to onset of dark period measured during compound dosing; type: functional; in short: as §3
[23] = tested on: Rattus norvegicus; experiment: Antiobesity activity in DIO-F344/Jcl rat assessed as reduction in body weight at 3 mg/kg, po dosed for 2 weeks and measured every 2 or 3 days relative to vehicle control; type: functional, organism-based; in short: as §2
[24] = species on record: Mus musculus; experiment: Toxicity in MCHR deficient mouse assessed as effect on food intake; type: organism-based; details: in vivo
[25] = tested on: Rattus norvegicus; experiment: Trough plasma concentration in DIO-F344/Jcl rat at 10 mg/kg, po; type: ADME, organism-based; details: in vivo, read-out: Cmin
[26] = tested on: Rattus norvegicus; experiment: Anorectic effect in DIO-F344/Jcl rat assessed as reduction in cumulative food intake at 10 mg/kg, po administered once daily for 2 weeks measured during compound dosing; parameters: scale not given: the % may be the effect or the level left
[27] = tested on: Plasma; experiment: Unbound plasma concentration in DIO-F344/Jcl rat at 10 mg/kg, po; type: ADME, organism-based; details: in vivo
[28] = tested on: Rattus norvegicus; experiment: Anorectic effect in DIO-F344/Jcl rat assessed as reduction in cumulative food intake at 5 mg/kg, po administered once daily for 2 weeks measured during compound dosing; parameters: scale not given: the % may be the effect or the level left
[29] = tested on: Salmonella typhimurium; experiment: Mutagenicity in Salmonella typhimurium TA1537 assessed as increase in number of revertant colony at 313 ug/plate by Ames test in absence of S9 fraction; type: toxicity, organism-based; details: salmonella enterica subsp. enterica serovar typhimurium

T1 sequence (Q99705 whole entry): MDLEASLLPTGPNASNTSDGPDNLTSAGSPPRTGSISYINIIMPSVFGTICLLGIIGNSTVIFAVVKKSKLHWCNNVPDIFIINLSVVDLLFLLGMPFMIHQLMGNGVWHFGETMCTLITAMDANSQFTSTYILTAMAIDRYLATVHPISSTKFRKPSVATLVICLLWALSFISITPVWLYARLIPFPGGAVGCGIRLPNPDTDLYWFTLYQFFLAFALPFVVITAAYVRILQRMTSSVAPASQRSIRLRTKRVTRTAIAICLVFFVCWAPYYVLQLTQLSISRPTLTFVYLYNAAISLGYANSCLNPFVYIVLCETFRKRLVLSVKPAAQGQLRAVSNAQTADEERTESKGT
Melanin-concentrating hormone receptor 1 (Rattus norvegicus, UniProt P97639), sequence (P97639 whole entry): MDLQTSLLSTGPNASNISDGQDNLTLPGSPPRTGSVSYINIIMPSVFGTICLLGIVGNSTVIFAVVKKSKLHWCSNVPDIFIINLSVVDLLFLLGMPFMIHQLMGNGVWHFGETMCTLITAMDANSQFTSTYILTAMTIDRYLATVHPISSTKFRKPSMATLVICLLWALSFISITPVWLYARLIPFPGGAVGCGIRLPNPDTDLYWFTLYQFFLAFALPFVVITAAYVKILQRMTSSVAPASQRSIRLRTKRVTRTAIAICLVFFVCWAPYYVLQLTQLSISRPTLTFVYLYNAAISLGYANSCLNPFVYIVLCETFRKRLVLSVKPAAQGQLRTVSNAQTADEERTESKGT
Cytochrome P450 2C9, sequence (P11712 whole entry): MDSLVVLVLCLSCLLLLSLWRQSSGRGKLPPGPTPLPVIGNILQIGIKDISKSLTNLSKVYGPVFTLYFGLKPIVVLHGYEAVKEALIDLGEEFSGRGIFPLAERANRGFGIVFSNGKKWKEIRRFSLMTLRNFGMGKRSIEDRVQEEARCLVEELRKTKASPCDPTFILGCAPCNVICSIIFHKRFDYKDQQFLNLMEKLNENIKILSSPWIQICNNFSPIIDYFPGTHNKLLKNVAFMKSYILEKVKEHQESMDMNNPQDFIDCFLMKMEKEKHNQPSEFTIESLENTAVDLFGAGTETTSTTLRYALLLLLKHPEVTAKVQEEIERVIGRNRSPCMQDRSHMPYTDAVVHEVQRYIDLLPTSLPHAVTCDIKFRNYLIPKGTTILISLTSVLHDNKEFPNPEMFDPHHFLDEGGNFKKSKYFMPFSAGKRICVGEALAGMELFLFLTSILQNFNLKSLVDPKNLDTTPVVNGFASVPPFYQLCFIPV
Cytochrome P450 3A4, sequence (P08684 whole entry): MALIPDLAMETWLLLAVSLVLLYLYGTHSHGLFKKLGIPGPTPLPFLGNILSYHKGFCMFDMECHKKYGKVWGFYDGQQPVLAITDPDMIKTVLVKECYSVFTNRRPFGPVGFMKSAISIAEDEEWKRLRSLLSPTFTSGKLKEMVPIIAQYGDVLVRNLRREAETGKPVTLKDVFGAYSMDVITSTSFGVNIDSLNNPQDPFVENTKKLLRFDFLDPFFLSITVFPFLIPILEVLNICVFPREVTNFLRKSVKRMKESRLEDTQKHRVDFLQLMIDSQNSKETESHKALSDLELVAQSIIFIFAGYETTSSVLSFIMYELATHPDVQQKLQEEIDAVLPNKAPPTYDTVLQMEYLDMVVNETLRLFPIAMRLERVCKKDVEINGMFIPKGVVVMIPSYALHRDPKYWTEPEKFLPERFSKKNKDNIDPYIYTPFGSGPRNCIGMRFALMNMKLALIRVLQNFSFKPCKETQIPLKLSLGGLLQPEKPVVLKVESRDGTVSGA
Cytochrome P450 2D6, sequence (P10635 whole entry): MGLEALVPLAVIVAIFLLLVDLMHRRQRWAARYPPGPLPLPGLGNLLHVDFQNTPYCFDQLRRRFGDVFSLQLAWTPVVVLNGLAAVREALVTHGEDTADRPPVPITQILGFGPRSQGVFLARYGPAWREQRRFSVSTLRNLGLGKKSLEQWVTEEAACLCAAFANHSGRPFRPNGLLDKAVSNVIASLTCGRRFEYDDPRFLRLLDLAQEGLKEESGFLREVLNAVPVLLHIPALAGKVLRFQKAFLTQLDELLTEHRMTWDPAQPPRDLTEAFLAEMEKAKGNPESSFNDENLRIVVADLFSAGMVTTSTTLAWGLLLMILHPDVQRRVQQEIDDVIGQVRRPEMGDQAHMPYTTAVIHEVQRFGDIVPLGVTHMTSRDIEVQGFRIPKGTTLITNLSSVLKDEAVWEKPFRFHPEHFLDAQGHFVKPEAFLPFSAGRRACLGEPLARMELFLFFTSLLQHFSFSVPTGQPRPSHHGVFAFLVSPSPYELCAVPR

With Cc1c2cc(-n3ccc(OCc4ccc(Cl)cc4)cc3=O)ccc2nn1C1CC1 as the compound, how does the IC50 [1] read?
Its IC50 is 33 nM.

And the bioavailability [2]?
Its bioavailability is 37%.

What about the Vd [3] of the same compound?
The Vd was 0.676 L/kg.

And the Tmax [4]?
Its Tmax is 4 h.

And the IC50 [5]?
The IC50 was 23 nM.

And the Activity [6]?
The Activity was “Non-toxic”.

What about the Cmax [7] of the same compound?
Its Cmax is 291 ng/mL.

And the AUC(0-t) at 6 h [8]?
The AUC(0-t) at 6 h was 1810 ng·h/mL.

What about the IC50 [9] of the same compound?
Its IC50 is 31 nM.

And the clearance [10]?
The clearance was 3.45 mL/min/kg.

With Cc1nn(C)c2ccc(-n3ccc(OCc4ccc(Cl)cc4)cc3=O)cc12 as the compound, how does the IC50 [9] read?
Its IC50 is 99 nM.

For Cc1c2cc(-n3ccc(OCc4ccc(F)cc4)cc3=O)ccc2nn1C1CC1, which IC50 [5] is on record?
Its IC50 is 35 nM.

What about the Activity [6] of the same compound?
Its Activity is “Non-toxic”.

What about the IC50 [9] of the same compound?
Its IC50 is 43 nM.

What does the source list for Cc1c2cc(-n3ccc(OCc4csc(C(F)(F)F)n4)cc3=O)ccc2nn1C?
IC50 [5]: 130 nM; IC50 [9]: 230 nM

Which IC50 [5] does the source give for CCn1nc2ccc(-n3ccc(OCc4ccc(Cl)cc4)cc3=O)cc2c1C here?
Its IC50 is 65 nM.

And the IC50 [9]?
Its IC50 is 140 nM.

Which “inhibition (INH)” value [11] does the source give for Cc1c2cc(-n3ccc(OCc4csc(C(F)(F)F)c4)cc3=O)ccc2nn1C1CC1 here?
Its value is “Not Active”.

What about the “inhibition (INH)” value [12] of the same compound?
Its value is “Not Active”.

And the “inhibition (INH)” value [13]?
The value was “Not Active”.

What about the “inhibition (INH)” value [14] of the same compound?
The value was “Not Active”.

And the IC50 [1]?
The IC50 was 79 nM.

And the Activity [15]?
Its Activity is “Dose-dependent effect”.

And the Activity [16]?
The Activity was 3.9%.

And the fraction unbound [17]?
Its fraction unbound is 0.022.

What about the Activity [18] of the same compound?
The Activity was 7.6%.

What about the Activity [19] of the same compound?
The Activity was 21.5%.

And the bioavailability [2]?
The bioavailability was 78%.

And the “inhibition (INH)” value [20]?
Its value is “Not Active”.

And the Vd [3]?
The Vd was 0.949 L/kg.

What about the Kp [21] of the same compound?
Its Kp is 0.66.

And the Activity [22]?
The Activity was 30.6%.

What about the Tmax [4] of the same compound?
The Tmax was 2.7 h.

And the IC50 [5]?
Its IC50 is 26 nM.

What about the Activity [6] of the same compound?
Its Activity is “Non-toxic”.

And the Cmax [7]?
The Cmax was 426 ng/mL.

What about the Activity [23] of the same compound?
The Activity was “Active”.

And the AUC(0-t) at 6 h [8]?
Its AUC(0-t) at 6 h is 2880 ng·h/mL.

What about the Activity [24] of the same compound?
Its Activity is “Non-toxic”.

What about the concentration [25] of the same compound?
The concentration was 3.36 µM.

And the Activity [26]?
Its Activity is 23.2%.

What about the “Cp(f)” value [27] of the same compound?
Its value is 0.0739 µM.

What about the IC50 [9] of the same compound?
The IC50 was 38 nM.

What about the clearance [10] of the same compound?
Its clearance is 4.93 mL/min/kg.

And the Activity [28]?
Its Activity is 12.2%.

With Cc1c2cc(-n3ccc(OCc4nc(C(F)(F)F)cs4)cc3=O)ccc2nn1C as the compound, how does the IC50 [5] read?
The IC50 was 76 nM.

What about the IC50 [9] of the same compound?
Its IC50 is 130 nM.

Which results are given for Cc1c2cc(-n3ccc(OCc4csc(C(F)(F)F)c4)cc3=O)ccc2nn1C?
fold change (FC) [29]: 2; IC50 [5]: 70 nM; IC50 [9]: 90 nM
